Assay outcomes as filed in PubChem BioAssay.
FGF22 binding: binders of recombinant human FGF22 by thermal shift; SYPRO orange fluorescence; percent of sucrose octasulfate shift, DMSO zero; activity (Tm shift, normalised), % at 9.99 µM; actives 1.5% (n = 340,000);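 active = mean Tm shift, scaled 0 neutral to 100 positive control, at about 1.3% or above, every replicate too, limit read from the data; inconclusive = no clear call, values can overlap the other calls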
Target sequence (Q9HCT0 whole entry, looked up): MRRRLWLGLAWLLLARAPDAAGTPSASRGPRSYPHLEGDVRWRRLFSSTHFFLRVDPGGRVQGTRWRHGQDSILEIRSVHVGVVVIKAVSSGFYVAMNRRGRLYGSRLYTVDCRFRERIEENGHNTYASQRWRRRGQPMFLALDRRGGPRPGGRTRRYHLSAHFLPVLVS
SIRT5 block: sirtuin-5 (human) deacylase inhibition; Purified SirT5, succinyl-peptide AMC, trypsin-coupled fluorescence; actives 1.1% (n = 330,000); Q9NXA8; AID 652115; inhibition, % at 15 µM; in the data active = inhibition above about 15%; inconclusive = no clear call, values can overlap the other calls
Target sequence (Q9NXA8 whole entry, looked up): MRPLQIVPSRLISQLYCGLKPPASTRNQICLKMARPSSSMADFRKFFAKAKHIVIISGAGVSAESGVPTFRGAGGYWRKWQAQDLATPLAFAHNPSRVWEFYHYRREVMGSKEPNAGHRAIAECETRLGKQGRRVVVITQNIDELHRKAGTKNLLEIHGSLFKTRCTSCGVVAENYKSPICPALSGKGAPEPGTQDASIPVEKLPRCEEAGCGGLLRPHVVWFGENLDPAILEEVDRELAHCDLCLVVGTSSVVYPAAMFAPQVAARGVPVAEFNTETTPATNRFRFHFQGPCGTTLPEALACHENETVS
FN deposition inh: fibronectin deposition inhibition. AH1F fibroblasts, Alexa488-fibronectin deposition fluorescence, overnight. inhibition, % at 12.6 µM. actives 0.086% (n = 350,000);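 active = mean inhibition across replicates of 30% or more, regardless of how many single replicates reach that level; inconclusive = mean under 30% yet at least half of replicates reach 30%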;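 note: positive control wells lacked labelled fibronectin entirely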
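test system = AH1F fibroblasts assembling fluorescent fibronectin matrix | quantity = 10000 AH1F cells per well | buffer or medium = DMEM plus 2% serum, read in PBS | doses = single dose, pinned | incubation = 1 h cell attachment, overnight exposure to compound and label | detection = fluorescence at 485 nm excitation, 525 nm emission | read-out basis = inhibition from reduced deposited-fibronectin fluorescence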
ARNT-TACC3 inh: disrupts binding between human ARNT and TACC3; Q9Y6A5; AlphaScreen His-ARNT PAS-B/GST-TACC3 binding, luminescence; TACC3 fragment carries E629A point mutation; actives 0.66% (n = 390,000); inhibition, % at 9.99 µM;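 active = mean inhibition of replicates at least 50% and at least half of replicates each reaching 50%; inconclusive = half or more replicates reach 50% but mean below 50%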;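 note: 0% = complete ARNT plus TACC3 wells and 100% = ARNT alone without TACC3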
XiGFP reactiv: reactivates the inactive X chromosome in mouse fibroblasts | XiGFP mouse fibroblasts, % GFP-positive cells imaging, 3 d; cells co-treated with 5-aza-dC sensitizer; scaled so ellipticine positive control = 100% | activation, % at 7.58 µM | actives 0.055% (n = 360,000) | AID 743238;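 active = mean normalized replicate activation at least 10% and every replicate at or above 10%; inconclusive = only one of the two criteria met; inactive = mean below 10% and not all replicates reach 10%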;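 note: 0% = median of on-plate neutral control wells and 100% = ellipticine 6 µM median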
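material = 68-5-11 XiGFP fibroblast line | medium = DMEM plus 5-aza-dC sensitizer | schedule = 3 days compound exposure | benchmarks = positive control ellipticine, 6 µM final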
DENV2 CPE: protects cells from dengue virus 2 cytopathic effect. DENV2-infected cells, cytopathic effect rescue, plate reader. CPE inhibition, % at 9.99 µM. actives 1.7% (n = 350,000); in the data active = CPE inhibition above about 20%, passing the limit was not always enough; inconclusive = no clear call, values can overlap the other calls; tested in BHK-21 cells;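 note: 0% = median of neutral control wells and 100% = median of positive control wells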
* hit, by the source's call; ? = inconclusive; nt = not tested or not shown. In the library only some 3.8% were active in any assay of this set; here they are far more common.

SMILES	FGF22 binding	SIRT5 block	FN deposition inh	ARNT-TACC3 inh	XiGFP reactiv	DENV2 CPE
CN(C)c1ccc(/C=C/C=C2/C(=O)NC(=O)N(c3ccccc3)C2=O)cc1	44*	-3	1	0	0	-6
COc1ccc(C#Cc2ccc([C@@H]3[C@@H](CO)N4CCCCN(C(=O)Cc5cccnc5)C[C@H]34)cc2)cc1	0	1	nt	28	0	3
Cc1ccc(N)cc1N	0	nt	nt	nt	nt	66*
CCCCC(=O)N/N=C/c1c(O)n(Cc2ccc(F)cc2)c(=O)[nH]c1=O	0	-1	6	69*	0	-5
Cc1c(N=Nc2c(O)[nH]c(=O)[nH]c2=O)c(=O)n(-c2ccccc2)n1C	0	3	-12	65*	0	-6
O=C(Cc1ccccn1)N1CCCCN2[C@@H](CO)[C@H](c3ccc(C#Cc4ccccc4)cc3)[C@@H]2C1	0	2	nt	10	0	-3
COc1ccc(C#Cc2ccc([C@H]3[C@H](CO)N4CCCCN(C(=O)Cc5ccncc5)C[C@@H]34)cc2)cc1	0	4	nt	19	0	-11
Cc1ccccc1C(=O)N1Cc2ccccc2-n2nncc2C1	0	2	-4	nt	0	0
C/C(=N\N1CCCCCC1)c1c(O)n(-c2ccc(C)cc2)c(=O)[nH]c1=O	44*	-1	4	-1	0	5
COC(=O)C1=C(c2ccc(OC(F)(F)F)cc2)C[C@@H]2CC[C@H]1N2C(=O)N1CCCCC1	0	nt	nt	-5	1	48*
COc1cc2c(cc1OC)-c1c(OC)c(OC)cc3c1[C@H](C2)N(C)CC3	0	nt	0	69*	0	-13
COC(=O)C1=C(C(=O)OC)SC2(S1)C(C(=O)OC)=C(C(=O)OC)Sc1c2ssc1=O	0	nt	nt	68*	0	-4
O=C(O)[C@H]1[C@H](CO)[C@H]2Cn3c(ccc(-c4ccccc4)c3=O)[C@@H]1N2CC1CCCCC1	0	-3	nt	-7	0	0
O=C(O)c1ccc(Cl)nc1	43*	0	-14	-1	0	2
Nc1ccccc1N=Cc1c(O)n(CCC2=CCCCC2)c(=O)[nH]c1=O	nt	nt	-5	-3	nt	nt
Cc1ccc(S(=O)(=O)Oc2ccccc2C=C2C(=O)N(C)C(=O)N(C)C2=O)cc1	0	0	-3	3	0	-3
CC(=O)NC1=C(N2CC2C)C(=O)C(NC(C)=O)=C(N2CC2C)C1=O (centres undefined)	0	1	-7	8.8*	0	5
CCOC(=O)[C@]12Cc3ccc(C)cc3[C@H]1N(C1CCCCC1)C(=O)c1cc(OC)ccc12	0	3	29	nt	0	55*
COC(=O)C1C(c2ccc(C)cc2)CC2CCC1N2C (centres undefined)	0	nt	nt	nt	nt	28*
CC(C)OC(=O)C1C(c2ccc(I)cc2)CC2CCC1N2C (centres undefined)	0	nt	nt	nt	nt	4
O=C(N/N=C/c1c(O)n(Cc2ccc(F)cc2)c(=O)[nH]c1=O)c1ccccc1	1	-1	13	50*	0	9
O=C(Cc1ccccn1)N1CCCCN2[C@@H](CO)[C@H](c3ccc(-c4ccccc4)cc3)[C@@H]2C1	0	-1	nt	5	0	2
COC(=O)[C@H]1[C@H](CO)[C@H]2Cn3c(ccc(-c4ccc(OC)cc4)c3=O)[C@@H]1N2C(=O)c1ccccc1F	0	-57	nt	-3	0	6
CN(C)CC#Cc1ccc([C@@H]2[C@H]3CN(C(=O)Cc4ccccn4)CCCCN3[C@H]2CO)cc1	0	1	-3	5	0	30*
CC(C)(O)/C=C/C(=O)C(C)(O)C1C(O)CC2(C)C3CC=C4C(C=C(O)C(=O)C4(C)C)C3(C)C(=O)CC12C (centres undefined)	0	nt	46*	9	0	1
SMILES	FGF22 binding	SIRT5 block	FN deposition inh	ARNT-TACC3 inh	XiGFP reactiv	DENV2 CPE
COc1ccc(CC2C(=O)NC(C)C(=O)N(C)C3C(=O)N(C)C(Cc4ccc(O)c(c4)Oc4ccc(cc4)C3O)C(=O)NC(C)C(=O)NC(C)C(=O)N2C)cc1 (centres undefined)	0	nt	20	-6	0	107*
Cc1ccccc1-[n+]1c(-c2ccccc2)cc(-c2ccccc2)cc1-c1ccccc1	0	-1	6	7	0	76*
COC(=O)[C@H]1[C@H](CO)[C@H]2Cn3c(ccc(-c4ccccc4)c3=O)[C@@H]1N2CCc1ccccc1	0	1	nt	-7	0	-5
CCOC(=O)[C@]12Cc3ccc(C)cc3[C@H]1N(C1CCCCC1)C(=O)c1ccccc12	0	-2	26	nt	0	3
C/C=C/c1ccc([C@@H]2[C@H](CO)N3CCCCN(C(=O)Cc4cccnc4)C[C@@H]23)cc1	0	-2	0	-10	0	4
COC(=O)[C@@H]1[C@@H](CO)[C@@H]2Cn3c(ccc(-c4cccc(OC)c4)c3=O)[C@H]1N2C(=O)c1cnccn1	0	3	nt	-6	0	-12
Cc1cc(=O)oc2cc(OCC(=O)N3CCC(C(=O)O)(c4ccccc4)CC3)ccc12	0	-7	nt	3	nt	75*
CNc1cc(Cl)c2nonc2c1[N+](=O)[O-]	42	3	49*	4	3	-2
CCCC#Cc1ccc([C@@H]2[C@H]3CN(C(=O)Cc4ccccn4)CCCCN3[C@H]2CO)cc1	0	-1	nt	-5	0	-3
C=CCCC1(C2=CCCCC2)C(=O)NC(=O)NC1=O	0	-4	2	-6	0	27*
O=C(NCc1cccnc1)Nc1ccc([N+](=O)[O-])cc1	0	-2	nt	-4	0	36*
Cc1ccc(OC(=O)N(C)C[C@@H]2OCc3ccccc3-c3c(n(C)c4ccccc34)C(=O)N([C@@H](C)CO)C[C@H]2C)cc1	nt	8	1	nt	0	3
COC(=O)[C@@H]1[C@@H](CO)[C@@H]2Cn3c(ccc(C4=CCCCC4)c3=O)[C@H]1N2C(=O)NC(C)C	0	-11	nt	-1	0	-10
Cc1cccc(S(=O)(=O)N2[C@@H]3c4ccc(-c5ccccc5)c(=O)n4C[C@H]2[C@H](CO)[C@H]3C(=O)O)c1	0	-7	nt	-4	0	-2
c1ccc(CN2CCN(Cc3ccc4ccccc4c3)CC2)cc1	0	5	5	2	0	11
c1cc(-c2ccc(C3[C@H]4CNC[C@@H]3N4CC3CC3)cc2)ccn1 (some centres undefined)	nt	1	2	nt	0	10
COc1ccccc1N1C(=O)NC(=O)/C(=C/c2ccc3c(c2)Cc2ccccc2-3)C1=O	43*	0	6	nt	0	-16
O=C(Cc1ccccn1)N1CCCCN2[C@H](CO)[C@H](c3ccc(C#Cc4ccccc4)cc3)[C@H]2C1	0	2	nt	9	0	3
